Reference: PubChem BioAssay AID2430 (Vanderbilt High Throughput Screening Facility, 2010)
Calls of active or inactive are those of the source. The rule behind the calls is not given here.

What follows are molecules tested against Muscarinic acetylcholine receptor M2 (Homo sapiens) (UniProt P08172) (assay: potentiation of ACh calcium response at M2 – cell-based, CHO-K1 M2/Gqi5, Fluo-4 calcium, ACh EC20, selectivity assay for M1 muscarinic PAM project, dose response (AID 2430)). Details: CHO-K1 M2/Gqi5 calcium Fluo-4, ACh EC20 PAM mode; series mostly up to 30 µM; percent of max ACh response: at the top concentration.
Summary of the method: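 Measured by – calcium flux measured with Fluo-4 fluorescent dye · System – CHO-K1 cells transfected with human M2 receptor and Gqi5 · Incubation – 37 °C dye loading, 1.5 min compound, 50 s ACh, 25 °C · Buffer or medium – HEPES- and probenecid-supplemented HBSS, pH 7.4 · Dosing – test compound with 0.3% DMSO final · Reagent – ACh near EC20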

Sequence of Muscarinic acetylcholine receptor M2 (Homo sapiens) (P08172 whole entry, looked up): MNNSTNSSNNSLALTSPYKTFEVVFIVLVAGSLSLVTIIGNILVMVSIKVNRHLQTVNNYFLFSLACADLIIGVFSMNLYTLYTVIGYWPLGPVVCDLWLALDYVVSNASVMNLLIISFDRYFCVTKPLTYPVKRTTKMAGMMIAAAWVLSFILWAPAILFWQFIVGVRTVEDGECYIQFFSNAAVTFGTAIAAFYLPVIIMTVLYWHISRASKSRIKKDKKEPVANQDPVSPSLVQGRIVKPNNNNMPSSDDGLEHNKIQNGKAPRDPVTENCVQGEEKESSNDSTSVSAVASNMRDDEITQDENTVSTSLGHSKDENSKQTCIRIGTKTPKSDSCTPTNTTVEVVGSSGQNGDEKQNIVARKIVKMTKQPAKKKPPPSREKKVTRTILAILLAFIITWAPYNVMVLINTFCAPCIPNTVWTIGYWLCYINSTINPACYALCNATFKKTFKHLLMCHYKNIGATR

Percent of max ACh response, inactive:
Cn1cc(-c2ccc(CN3C(=O)C(=O)c4ccccc43)c(F)c2)cn1 26.4%
O=C1C(=O)N(Cc2ccc(Oc3ccccc3)cc2)c2ccc(OC(F)(F)F)cc21 10.6%
Cn1cc(-c2cc(F)c(CN3C(=O)C(=O)c4ccccc43)c(F)c2)cn1 23.3%
Cc1cc(NC(=O)CS(=O)(=O)c2cn(Cc3cc(Br)ccc3F)c3ccccc23)no1 13.4%
